Experimental data taken from ChEMBL document CHEMBL3407439, “A facile and novel synthesis of N(2)-, C(6)-substituted pyrazolo[3,4-d]pyrimidine-4 carboxylate derivatives as adenosine receptor antagonists” (Eur J Med Chem, 2015).

Legend:
Adenosine receptor A1 = biological target: T1, Adenosine receptor A1 (Homo sapiens, UniProt P30542); experiment: Displacement of [3H]CCPA from human adenosine A1 receptor expressed in CHO cells by Top Count analysis; assay type: cell-based
T1 sequence (P30542 whole entry): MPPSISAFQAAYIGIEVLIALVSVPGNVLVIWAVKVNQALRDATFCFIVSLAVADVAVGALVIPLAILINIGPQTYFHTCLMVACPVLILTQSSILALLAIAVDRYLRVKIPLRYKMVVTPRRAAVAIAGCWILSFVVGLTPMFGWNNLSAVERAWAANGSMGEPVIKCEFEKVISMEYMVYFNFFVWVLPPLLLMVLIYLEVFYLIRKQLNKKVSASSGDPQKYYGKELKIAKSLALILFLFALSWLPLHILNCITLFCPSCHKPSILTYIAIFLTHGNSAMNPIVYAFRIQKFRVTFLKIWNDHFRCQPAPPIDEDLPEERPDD
In short: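 Tritiated-radioligand competition binding at hA1 receptor, 3 h at room temperature; nonspecific binding with 1 mM theophylline. Separation by GF/B glass-fibre filtration, filter radioactivity counted by scintillation (57% efficiency). Ki from competition curves by nonlinear curve fitting.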

Adenosine receptor A2a = Adenosine receptor A2a (Homo sapiens, UniProt P29274); experiment: Displacement of [3H]NECA from human adenosine A2A receptor expressed in CHO cells by Top Count analysis; assay type: cell-based
Adenosine receptor A2b = biological target: T2, Adenosine receptor A2b (Homo sapiens, UniProt P29275); experiment: Antagonist activity at human adenosine A2B receptor expressed in CHO cells assessed as inhibition of NECA-induced adenylyl cyclase activity; assay type: functional, cell-based
T2 sequence (P29275 whole entry): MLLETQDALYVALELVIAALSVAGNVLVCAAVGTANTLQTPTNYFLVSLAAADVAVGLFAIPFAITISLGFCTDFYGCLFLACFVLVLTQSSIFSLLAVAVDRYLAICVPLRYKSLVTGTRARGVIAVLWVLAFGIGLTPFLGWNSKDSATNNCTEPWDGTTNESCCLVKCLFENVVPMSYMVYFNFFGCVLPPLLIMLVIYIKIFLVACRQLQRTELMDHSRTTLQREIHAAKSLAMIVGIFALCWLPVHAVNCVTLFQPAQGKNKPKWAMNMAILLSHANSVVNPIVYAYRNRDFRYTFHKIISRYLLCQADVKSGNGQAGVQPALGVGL
In short: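 Membranes from CHO cells transfected with hA2B receptor incubated 20 min with 100 nM NECA, 150,000 cpm [α-32P]ATP and varying antagonist concentrations, in mixture lacking EGTA and NaCl. Ki derived from concentration-dependent inhibition of NECA-stimulated adenylyl cyclase activity; n = 3–6.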

Adenosine receptor A3 = biological target: T3, Adenosine receptor A3 (Homo sapiens, UniProt P0DMS8); experiment: Displacement of [3H]HEMADO from human adenosine A3 receptor expressed in CHO cells by Top Count analysis; assay type: cell-based
T3 sequence (P0DMS8 whole entry): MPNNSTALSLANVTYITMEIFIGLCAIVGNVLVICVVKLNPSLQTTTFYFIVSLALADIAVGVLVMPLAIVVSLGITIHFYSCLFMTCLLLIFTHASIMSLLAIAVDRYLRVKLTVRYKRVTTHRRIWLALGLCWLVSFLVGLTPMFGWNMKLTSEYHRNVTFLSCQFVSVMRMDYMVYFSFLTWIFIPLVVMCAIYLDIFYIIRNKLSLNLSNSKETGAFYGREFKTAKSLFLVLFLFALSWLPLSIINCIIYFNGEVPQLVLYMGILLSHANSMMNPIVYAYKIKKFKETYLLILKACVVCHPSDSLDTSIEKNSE
In short: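 Competition against [3H]HEMADO binding at hA3 receptor in CHO cells, 3 h at room temperature; nonspecific binding defined with 100 µM R-PIA.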

[1] = biological target: Adenosine receptors; A1 & A3 (Homo sapiens) (UniProt P30542+P0DMS8); experiment: Selectivity ratio of Ki for human adenosine A1 receptor to Ki for human adenosine A3 receptor
Homo sapiens = species on record: Homo sapiens; experiment: Selectivity ratio of Ki for human adenosine A2A receptor to Ki for human adenosine A3 receptor

Adenosine receptor A2a, sequence (P29274 whole entry): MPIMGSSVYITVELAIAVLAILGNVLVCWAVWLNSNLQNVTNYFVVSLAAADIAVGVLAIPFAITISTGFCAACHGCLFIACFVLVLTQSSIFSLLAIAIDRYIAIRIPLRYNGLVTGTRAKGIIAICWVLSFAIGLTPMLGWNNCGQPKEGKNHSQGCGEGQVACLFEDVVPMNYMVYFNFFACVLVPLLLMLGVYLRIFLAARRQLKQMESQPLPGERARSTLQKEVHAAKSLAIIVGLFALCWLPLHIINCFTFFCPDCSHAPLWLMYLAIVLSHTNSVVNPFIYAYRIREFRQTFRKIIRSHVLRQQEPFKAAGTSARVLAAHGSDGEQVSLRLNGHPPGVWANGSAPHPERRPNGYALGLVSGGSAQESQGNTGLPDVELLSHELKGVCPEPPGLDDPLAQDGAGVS

Structure (SMILES)	Ki (Adenosine receptor A1)	Ki (Adenosine receptor A2a)	Ki (Adenosine receptor A2b)	Ki (Adenosine receptor A3)	Ratio Ki [1]	Ratio Ki (Homo sapiens)
CCOC(=O)c1nc(N)nc2nn(C(C)C)cc12	0.9 µM	2.6 µM	> 10 µM	14 µM	0.06	0.18
CCOC(=O)c1nc(NC(=O)c2ccc(C)cc2)nc2nn(CCc3ccccc3)cc12	> 100 µM	6 µM	> 20 µM	3 µM	> 33	2
CCOC(=O)c1nc(N(C(=O)c2ccccc2)C(=O)c2ccccc2)nc2nn(CCc3ccccc3)cc12	> 100 µM	> 100 µM	> 20 µM	> 100 µM	–	–
CCOC(=O)c1nc(NC(=O)c2ccc(C)cc2)nc2nn(C(C)C)cc12	0.7 µM	2.3 µM	> 20 µM	28 µM	0.02	0.1
CCOC(=O)c1nc(NC(=O)c2ccc(F)cc2)nc2nn(C(C)C)cc12	2.8 µM	2.8 µM	> 20 µM	5.7 µM	0.5	0.5
CCOC(=O)c1nc(N)nc2nn(CCc3ccccc3)cc12	3.5 µM	4.8 µM	60 µM	18.1 µM	0.19	0.26
CCOC(=O)c1nc(N)nc2nn(C)cc12	8.8 µM	2 µM	> 20 µM	0.9 µM	9.7	2.2
CCOC(=O)c1nc(NC(=O)c2ccc(F)cc2)nc2nn(CCc3ccccc3)cc12	5 µM	6.1 µM	> 20 µM	6.8 µM	0.73	0.8
CCOC(=O)c1nc(NC(=O)c2ccc(Br)cc2)nc2nn(CCc3ccccc3)cc12	2.6 µM	4.2 µM	> 20 µM	3.6 µM	0.72	1.2
CCOC(=O)c1nc(N(C(=O)c2ccccc2)C(=O)c2ccccc2)nc2nn(C(C)C)cc12	17.7 µM	> 100 µM	> 20 µM	5.4 µM	3.2	> 18.5
CCOC(=O)c1nc(NC(=O)Cc2ccccc2)nc2nn(C)cc12	5.9 µM	7.3 µM	> 20 µM	14.6 µM	0.4	0.5
CCOC(=O)c1nc(NC(=O)c2ccc(F)cc2)nc2nn(C)cc12	> 100 µM	11.5 µM	> 20 µM	> 100 µM	–	< 0.14
CCOC(=O)c1nc(N(C(=O)c2ccccc2)C(=O)c2ccccc2)nc2nn(C)cc12	> 100 µM	> 100 µM	> 20 µM	> 100 µM	–	–
CCOC(=O)c1nc(NC(=O)c2ccccc2)nc2nn(C(C)C)cc12	4.3 µM	3.3 µM	> 10 µM	8.6 µM	0.5	0.4
CCOC(=O)c1nc(NC(=O)Cc2ccccc2)nc2nn(C(C)C)cc12	0.6 µM	8.8 µM	> 10 µM	13.3 µM	0.04	0.66
CCOC(=O)c1nc(N)nc2nn(CC(C)(C)C)cc12	4 µM	5 µM	> 15 µM	10.4 µM	0.38	0.48
CCOC(=O)c1nc(NC(=O)c2ccc(C(F)(F)F)cc2)nc2nn(C(C)C)cc12	> 100 µM	> 100 µM	> 20 µM	> 100 µM	–	–
CCOC(=O)c1nc(NC(=O)c2ccc(Cl)c(Cl)c2)nc2nn(CCc3ccccc3)cc12	> 100 µM	> 100 µM	> 20 µM	2.2 µM	> 46	> 46
CCOC(=O)c1nc(NC(=O)Cc2ccccc2)nc2nn(CC(C)(C)C)cc12	2.7 µM	5.7 µM	> 20 µM	4.3 µM	0.62	1.3
CCOC(=O)c1nc(NC(=O)c2ccc(C(F)(F)F)cc2)nc2nn(CCc3ccccc3)cc12	2.5 µM	7.5 µM	> 20 µM	5.8 µM	0.5	1.3
CCOC(=O)c1nc(N(C(=O)c2ccc(Br)cc2)C(=O)c2ccc(Br)cc2)nc2nn(C)cc12	> 100 µM	> 100 µM	> 20 µM	2.9 µM	> 34	> 34
CC(C)(C)Cn1cc2c(C(N)=O)nc(N)nc2n1	> 90 µM	> 80 µM	> 20 µM	19.7 µM	> 4.6	> 4.1
CCOC(=O)c1nc(N(C(=O)c2ccc(F)c(F)c2)C(=O)c2ccc(F)c(F)c2)nc2nn(C)cc12	> 100 µM	> 100 µM	> 20 µM	> 100 µM	–	–
CCOC(=O)c1nc(NC(=O)c2ccc(C)cc2)nc2nn(C)cc12	> 100 µM	11.8 µM	> 20 µM	100 µM	> 1	0.12
CCOC(=O)c1nc(NC(=O)Cc2ccccc2)nc2nn(CCc3ccccc3)cc12	0.6 µM	2.4 µM	> 10 µM	10.4 µM	0.05	0.2
CCOC(=O)c1nc(NC(=O)c2ccc(C(F)(F)F)cc2)nc2nn(C)cc12	> 100 µM	> 100 µM	> 20 µM	> 100 µM	–	–
Cn1cc2c(C(N)=O)nc(N)nc2n1	10.2 µM	3 µM	> 20 µM	> 100 µM	–	–
CC(C)n1cc2c(C(N)=O)nc(N)nc2n1	8.2 µM	9.2 µM	> 20 µM	> 100 µM	–	–
